Results reported in ChEMBL document CHEMBL3232996, “Synthesis and biological evaluation of novel (123)I-labeled 4-(4-iodophenyl)butanoyl-L-prolyl-(2S)-pyrrolidines for imaging prolyl oligopeptidase in vivo” (Eur J Med Chem, 2014).

Tests used:
Type in all cases: ADME, organism-based
[1] = Plasma protein binding in iv dosed C57Bl/6JRccHsd mouse measured at 40 mins; details: read-out: PPB (converted)
How it was run: (§1)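 Male mice given 3.6 MBq tracer i.v. via lateral tail vein; blocking groups got POP inhibitor i.p. (50 µmol/kg, 10 mL/kg, 1% DMSO in 0.9% NaCl) 10 min before. Heparinized cardiac blood on ice, gamma-counted, spun 5 min at 2000 g; plasma counted, precipitated with 1.5 volumes acetonitrile, respun; cell-bound, protein-bound and free fractions expressed as % of blood activity; n = 3.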

[2] = Plasma protein binding in iv dosed C57Bl/6JRccHsd mouse measured at 160 mins; details: in vivo; how it was run: as §1
Mus musculus [3] = experiment: Biodistribution in gastrocnemius muscle of iv dosed C57BL/6JRccHsd mouse turpentine-induced acute localized inflammation model after 20 mins to 24 hrs by SPEC-CT analysis (reference value: 2.0 +/- 0.6 %ID/g); details: in vivo
Liver = experiment: Biodistribution in C57Bl/6JRccHsd mouse liver at 2.86 +/- 1.26 MBq, iv measured at 80 mins by SPECT analysis; details: in vivo
How it was run: (§2)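 Organs excised at 5, 20, 40, 80 or 160 min and radioactivity gamma-counted as %ID/g (brain also as %ID). Blocking groups received KYP-2047 (50 µmol/kg, 10 mL/kg, 1% DMSO in 0.9% NaCl) i.p. 10 min before tracer. Mean ± SD, n = 2–4 per time point. Blocking compared by two-tailed Student's t test.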

Lung = experiment: Biodistribution in C57Bl/6JRccHsd mouse lung at 2.86 +/- 1.26 MBq, iv measured at 80 mins by SPECT analysis; details: in vivo; how it was run: as §2
Heart = experiment: Biodistribution in C57Bl/6JRccHsd mouse heart at 2.86 +/- 1.26 MBq, iv measured at 80 mins by SPECT analysis; details: in vivo; how it was run: as §2
Mus musculus [4] = experiment: Biodistribution in C57Bl/6JRccHsd mouse testis at 2.86 +/- 1.26 MBq, iv measured at 80 mins post dose pretreated with 50 umol/kg, ip prolyl oligopeptidase inhibitor KYP-2047 10 mins before compound dosing by SPECT analysis; details: in vivo; how it was run: as §2
Mus musculus [5] = experiment: Biodistribution in C57Bl/6JRccHsd mouse salivary gland at 2.86 +/- 1.26 MBq, iv measured at 80 mins post dose pretreated with 50 umol/kg, ip prolyl oligopeptidase inhibitor KYP-2047 10 mins before compound dosing by SPECT analysis; details: in vivo; how it was run: as §2
Blood = experiment: Biodistribution in C57Bl/6JRccHsd mouse blood at 2.86 +/- 1.26 MBq, iv measured at 20 mins by SPECT analysis; details: in vivo; how it was run: as §2

N#C[C@@H]1CCCN1C(=O)[C@@H]1CCCN1C(=O)CCCc1ccc([123I])cc1
fraction unbound at 40 min [1]: 0.98 | PPB [2]: 1% | Drug uptake (Mus musculus [3]): 0.8 % ID/g | Drug uptake (Liver): 20.1 % ID/g | Drug uptake (Lung): 14.67 % ID/g | Drug uptake (Heart): 12.2 % ID/g | Drug uptake (Mus musculus [4]): 0.57 % ID/g | Drug uptake (Mus musculus [5]): 1.52 % ID/g | Drug uptake (Blood): 8.5 % ID/g
